Activity calls are given as the source filed them. No cut-off for these calls is given here.
What was measured:
[1] = test system: HeLa; assay: Cell cycle arrest in human HeLa cells assessed as accumulation at G2/M phase after 24 hrs by flow cytometry analysis (reference value: 13.2 +/- 0.48%); type: functional
[2] = test system: HeLa; assay: Cell cycle arrest in human HeLa cells assessed as accumulation at G0/G1 phase after 48 hrs by flow cytometry analysis (reference value: 73.1 +/- 1.02%); type: functional
[3] = test system: HeLa; assay: Induction of apoptosis in human HeLa cells assessed as loss of mitochondrial membrane potential using JC-1 staining after 48 hrs by fluorescence microscopic analysis; type: functional, cell-based
Procedure, shortened: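 Treated cells (48 h, 24-well plates) were given JC-1 diluted in medium and incubated 10 min at 37 °C (or 15 min at RT), washed twice in PBS and viewed by fluorescence microscopy. Orange/red fluorescence marks intact membrane potential; green marks its loss. Confirmed in three independent experiments.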

[4] = test system: HeLa; assay: Induction of apoptosis in human HeLa cells assessed as nuclear condensation using DAPI staining at IC50 after 48 hrs by fluorescence microscopic analysis; type: functional, cell-based
Procedure, shortened: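 They were PBS-washed, stained with DAPI (1 µg/mL in methanol) for 10 min at 37 °C and imaged by fluorescence microscopy. Condensed chromatin or fragmented nuclei scored as apoptotic; three independent experiments.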

[5] = test system: HeLa; assay: Induction of apoptosis in human HeLa cells assessed as activation of caspase 8 after 48 hrs by fluorescence assay relative to control; type: functional
Procedure, shortened: (§1)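 Fluorogenic substrate assay. 1×10⁶ HeLa cells treated 48 h, lysed in Tris/phosphate buffer pH 7.5 with 1% Triton X-100. Lysate incubated 1 h at 37 °C in PIPES assay buffer pH 7.2 (DTT, EDTA, CHAPS, sucrose) with Ac-DEVD-AFC (caspase 3), Ac-IETD-AFC (caspase 8) or Ac-LEHD-AFC (caspase 9). AFC read at excitation 400 nm, emission 480–520 nm; fold RFU over untreated control; mean ± SD of three experiments.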

[6] = test system: HeLa; assay: Induction of apoptosis in human HeLa cells using acridine orange/ethidium bromide staining at IC50 after 48 hrs by fluorescence microscopic analysis; type: functional, cell-based
Procedure, shortened: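 HeLa cells seeded at 75000/well in 24-well plates, treated at IC50 for 48 h, PBS-washed and stained with acridine orange/ethidium bromide mixture (each 100 µg/mL) for 30 min at 37 °C. Apoptotic morphology assessed by fluorescence microscopy; three independent experiments in duplicate.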

[7] = test system: HeLa; assay: Inhibition of TNFalpha-induced NFkappaB activation (unknown origin) expressed in human HeLa cells at IC50 treated 24 hrs before TNFalpha challenge measured after 5 hrs by luciferase reporter gene assay; type: cell-based
[8] = test system: HeLa; assay: Cell cycle arrest in human HeLa cells assessed as accumulation at G0/G1 phase after 24 hrs by flow cytometry analysis (reference value: 80.7 +/- 0.47%); type: functional
[9] = test system: HeLa; assay: Cell cycle arrest in human HeLa cells assessed as accumulation at sub-G0 phase after 24 hrs by flow cytometry analysis (reference value: 1.2 +/- 0.29%); type: functional
[10] = test system: HeLa; assay: Induction of apoptosis in human HeLa cells assessed as activation of caspase 9 after 48 hrs by fluorescence assay relative to control; type: functional; procedure, shortened: as §1
[11] = test system: HeLa; assay: Induction of apoptosis in human HeLa cells assessed as activation of caspase 3 after 48 hrs by fluorescence assay relative to control; type: functional; procedure, shortened: as §1
[12] = test system: HeLa; assay: Cell cycle arrest in human HeLa cells assessed as accumulation at G2/M phase after 48 hrs by flow cytometry analysis (reference value: 16.6 +/- 0.16%); type: functional
[13] = test system: HeLa; assay: Cytotoxicity against human HeLa cells after 48 hrs by alamar blue assay; type: functional, cell-based
Procedure, shortened: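 Alamar blue (resazurin) viability assay. HeLa cells seeded at 5000 cells/well, treated 24 h later with a range of concentrations for 48 h. Alamar blue (0.2 mg/mL) was then added for 2–4 h and absorbance read at 570 and 595 nm. Survival is percent of untreated control; IC50 taken from the concentration–response curves; three experiments in triplicate.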

[14] = test system: HeLa; assay: Cell cycle arrest in human HeLa cells assessed as accumulation at S phase after 48 hrs by flow cytometry analysis (reference value: 7.2 +/- 0.77%); type: functional
[15] = test system: HeLa; assay: Cell cycle arrest in human HeLa cells assessed as accumulation at S phase after 24 hrs by flow cytometry analysis (reference value: 4.5 +/- 0.2%); type: functional
[16] = test system: HeLa; assay: Cell cycle arrest in human HeLa cells assessed as accumulation at sub-G0 phase after 48 hrs by flow cytometry analysis (reference value: 2.3 +/- 0.37%); type: functional

## COc1ccc(Nc2nc(N)c(C(=O)c3c[nH]c4ccccc34)s2)cc1
[1]
  Activity: 35.3%
[2]
  Activity: 24%
[3]
  Activity: Active
[4]
  Activity: Active
[5]
  fold change (FC): 1.1
[6]
  Activity: Active
[7]
  inhibition: 34%
[8]
  Activity: 43.2%
[9]
  Activity: 16.7%
[10]
  fold change (FC): 1.6
[11]
  fold change (FC): 2.8
[12]
  Activity: 12.5%
[13]
  IC50: 1 µM
[14]
  Activity: 7.8%
[15]
  Activity: 4.2%
[16]
  Activity: 49%

## COc1cc(/C=C/C(=O)c2sc(Nc3ccc(Cl)cc3)nc2N)ccc1O
[1]
  Activity: 27.2%
[2]
  Activity: 38%
[3]
  Activity: Active
[4]
  Activity: Active
[5]
  fold change (FC): 0.9
[6]
  Activity: Active
[7]
  inhibition: 87%
[8]
  Activity: 64.7%
[9]
  Activity: 3.4%
[10]
  fold change (FC): 2.3
[11]
  fold change (FC): 1.5
[12]
  Activity: 28.2%
[13]
  IC50: 60 µM
[14]
  Activity: 14.2%
[15]
  Activity: 4.4%
[16]
  Activity: 16.7%

## COc1cc(/C=C/C(=O)CC(=O)/C=C/c2ccc(O)c(OC)c2)ccc1O [CURCUMIN]
[3]
  Activity: Active
[5]
  fold change (FC): 1.4
[7]
  inhibition: 79%
[10]
  fold change (FC): 1.7
[11]
  fold change (FC): 2.1

## COc1ccc(/C=C/C(=O)c2sc(Nc3ccc(Cl)cc3)nc2N)cc1O
[1]
  Activity: 51.4%
[2]
  Activity: 15%
[3]
  Activity: Active
[4]
  Activity: Active
[5]
  fold change (FC): 1.2
[6]
  Activity: Active
[7]
  inhibition: 56%
[8]
  Activity: 15.37%
[9]
  Activity: 25.8%
[10]
  fold change (FC): 2.6
[11]
  fold change (FC): 2.2
[12]
  Activity: 35.8%
[13]
  IC50: 30 µM
[14]
  Activity: 9%
[15]
  Activity: 6.8%
[16]
  Activity: 35%

## Nc1nc(Nc2ccc(Cl)cc2)sc1C(=O)c1c[nH]c2ccccc12
[1]
  Activity: 11.8%
[2]
  Activity: 13.75%
[3]
  Activity: Active
[4]
  Activity: Active
[5]
  fold change (FC): 0.96
[6]
  Activity: Active
[7]
  inhibition: 80%
[8]
  Activity: 56.34%
[9]
  Activity: 23.74%
[10]
  fold change (FC): 2.5
[11]
  fold change (FC): 2.5
[12]
  Activity: 21.56%
[13]
  IC50: 45 µM
[14]
  Activity: 8.95%
[15]
  Activity: 8.12%
[16]
  Activity: 55.33%

## COc1ccc(Nc2nc(Nc3ccc(Cl)cc3)c(C(=O)c3c[nH]c4ccccc34)s2)cc1
[1]
  Activity: 17.51%
[2]
  Activity: 38.53%
[3]
  Activity: Active
[4]
  Activity: Active
[5]
  fold change (FC): 1.54
[6]
  Activity: Active
[7]
  inhibition: 72%
[8]
  Activity: 59.13%
[9]
  Activity: 13.17%
[10]
  fold change (FC): 4.4
[11]
  fold change (FC): 2.4
[12]
  Activity: 9.78%
[13]
  IC50: 20 µM
[14]
  Activity: 7.69%
[15]
  Activity: 10.19%
[16]
  Activity: 42.37%
